Where only a bound is given, the exact number is not on record here.

The nature of series [1]: Cytotoxic evaluation on HepG2 cell line. The format is cell-based. Conditions: human, HepG2 cells (hepatocarcinoma cell line). A digest of the protocol: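 HepG2 cells were seeded at 1 × 10^5 cells/mL in Alpha MEM with 10% FBS, 2 mM L-glutamine and antibiotics, and pre-incubated for 24 h at 37°C, 5% CO2. Compounds were added at various concentrations for 72 h, and wells were checked for precipitate. MTT (0.5 mg/mL) was added for 2 h, formazan was dissolved in DMSO, and A570 was read. Doxorubicin was the positive control. CC50 came from non-linear regression, mean of three independent experiments.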

Series [2] relates to L. infantum axenic amastigotes. The series can be described thus: Antileishmanial activity on L. infantum axenic amastigotes. It is filed as cell-based. The settings on record: Leishmania infantum, 48 h, read-out: IC50 L. infantum axenic amastigotes. A digest of the protocol:
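They were moved to RPMI at pH 5.4 for 24 h at 24°C, then 24 h at 37°C, to give axenic amastigotes. Compounds in DMSO (final <0.5% v/v) were tested in duplicate for 48 h at 37°C. Read-out was Steady Glow luminescence. IC50 came from non-linear regression, mean of three independent experiments.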

Series [3] can be described thus: Cyclic voltammetry, reduction potentials. The format is physicochemical. The settings on record: DMSO/TBAPF6, SCE/GC, 1 electron reversible reduction, V versus NHE.
Series [4] concerns T. brucei brucei trypomastigotes. The series can be described thus: Antitrypanosomal activity on T. brucei brucei trypomastigotes. The format is cell-based, Trypanosoma brucei brucei. Conditions: for Antitrypanosomal selectivity Index: CC50 HepG2 / IC50 T. brucei brucei; for times more potent than the meta-substituted analogue: T. brucei brucei IC50, para versus meta (15 vs 16, 21 vs 22).

For series [5], the system named is T. brucei brucei trypomastigotes wild type strain. Put plainly: Bioactivation study, wild type strain. The format is cell-based. The settings on record: Trypanosoma brucei, 72 h, read-out: IC50 T. brucei brucei trypomastigotes wild type strain.
In series [6] the test system is T. brucei brucei trypomastigotes NTR over-expressing strain. Put plainly: Bioactivation study, strain overexpressing the nitroreductase. It is filed as cell-based, Trypanosoma brucei. The settings on record: for IC50: Trypanosoma brucei, 72 h, read-out: IC50 T. brucei brucei trypomastigotes NTR over-expressing strain; for Fold change: wild type IC50 / NTR over-expressing IC50. A digest of the protocol: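 Bloodstream T. brucei S427 'single marker' was grown at 37°C in HMI9-T with 2.5 µg/mL G418. The NTR1-overexpressing line also received 2.5 µg/mL phleomycin, with NTR induced by 1 µg/mL tetracycline 48 h before assay. Triplicate cultures were seeded at 1 × 10^5 cells/mL with inhibitor and counted after 72 h. EC50 came from a two-parameter fit (slope factor m) to background-corrected density as % of uninhibited control. Fold change is wild-type IC50 / overexpressor IC50.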

A short description of series [7]: Chemical stability of the product. The format is physicochemical. Conditions: in words; cyclises to 25 on recrystallisation from acetonitrile.
Series [8] is described as follows: Aqueous solubility as observed in the biological assays. The format is physicochemical. The settings on record: in words.

As usually defined, the CC50 is the concentration that lowers cell viability or growth by half. Low readings indicate harm at low concentration, high ones better tolerance by the cells. Broadly, the IC50 is the concentration that gives 50% inhibition. In series [1], `C[C@@H]1[C@H](O)[C@@H](C)/C=C/C=C/C=C/C=C/C=C/C=C/C=C/[C@H](O[C@@H]2O[C@H](C)[C@@H](O)[C@H](N)[C@@H]2O)C[C@@H]2O[C@](O)(C[C@@H](O)C[C@@H](O)[C@H](O)CC[C@@H](O)C[C@@H](O)CC(=O)O[C@H]1C)C[C@H](O)[C@H]2C(=O)O` [Amphotericin B, reference compound] gave a CC50 at 72 h of 7 ± 0.25 µM. Further, in series [2], the IC50 is 0.06 ± 0.001 µM.
For `O=c1[nH]c2c([N+](=O)[O-])cccc2cc1-c1ccccc1` [Compound 1, 8-nitro-3-phenylquinolin-2(1H)-one], in series [3], the “E° (reduction potential)” value is reported as -0.59 V. Also, the CC50 at 72 h in series [1] was above 12 µM. Further, the “Antitrypanosomal selectivity Index” value in series [4] was above 2. Besides, in series [2], the IC50 is above 12 µM.
Turning to `COc1ccc(-c2cc3cccc([N+](=O)[O-])c3[nH]c2=O)cc1` [Compound 2, 3-(4-methoxyphenyl)-8-nitroquinolin-2(1H)-one], the CC50 at 72 h in series [1] is above 6 µM. In series [2], the IC50 is above 6 µM.
`O=c1[nH]c2c([N+](=O)[O-])cccc2cc1-c1ccc(O)cc1` [Compound 3, 3-(4-hydroxyphenyl)-8-nitroquinolin-2(1H)-one] yielded a CC50 at 72 h in series [1] above 3 µM. Also, the IC50 in series [2] is above 3 µM.
In series [1], `Nc1ccc(-c2cc3cccc([N+](=O)[O-])c3[nH]c2=O)cc1` [Compound 4, 3-(4-aminophenyl)-8-nitroquinolin-2(1H)-one] had a CC50 at 72 h above 3 µM. For the same compound, the IC50 in series [2] was above 3 µM.
The compound `O=c1[nH]c2c([N+](=O)[O-])cccc2cc1-c1ccc(Cl)cc1` [Compound 5, 3-(4-chlorophenyl)-8-nitroquinolin-2(1H)-one] registered a half-maximal cytotoxic concentration (CC50) at 72 h in series [1] above 3 µM. The IC50 in series [2] is above 3 µM.
For the compound `O=c1[nH]c2c([N+](=O)[O-])cccc2cc1-c1ccc(F)cc1` [Compound 6, 3-(4-fluorophenyl)-8-nitroquinolin-2(1H)-one], the CC50 at 72 h in series [1] is above 6 µM. For the same compound, the IC50 in series [2] is above 6 µM.
Consider `O=c1[nH]c2c([N+](=O)[O-])cccc2cc1-c1ccc(C(F)(F)F)cc1` [Compound 7, 8-nitro-3-(4-trifluoromethylphenyl)quinolin-2(1H)-one], for which the “E° (reduction potential)” value in series [3] is -0.53 V. The compound also showed a CC50 at 72 h in series [1] above 6 µM. Further, in series [2], the IC50 is above 6 µM.
On to `O=c1[nH]c2c([N+](=O)[O-])cccc2cc1-c1ccsc1` [Compound 8, 8-nitro-3-(thiophen-3-yl)quinolin-2(1H)-one], for which, in series [1], the CC50 at 72 h is above 6 µM. For the same compound, the IC50 in series [2] was above 6 µM.
Take `O=c1[nH]c2c([N+](=O)[O-])cccc2cc1-c1ccco1` [Compound 9, 3-(2-furanyl)-8-nitroquinolin-2(1H)-one]: the CC50 at 72 h in series [1] is above 3 µM. Moreover, in series [2], the IC50 was above 3 µM.
Turning to `O=c1[nH]c2c([N+](=O)[O-])cccc2cc1-c1cccnc1` [Compound 10, 8-nitro-3-(pyridine-3-yl)quinolin-2(1H)-one], the CC50 at 72 h in series [1] was above 25 µM. For the same compound, in series [4], the “Antitrypanosomal selectivity Index” value is above 9. The IC50 in series [2] was above 50 µM.
The compound `O=c1[nH]c2c([N+](=O)[O-])cccc2cc1-c1ccc(CO)cc1` [Compound 12, 3-(4-hydroxymethylphenyl)-8-nitroquinolin-2(1H)-one] came in with a CC50 at 72 h in series [1] above 25 µM. Besides, the “Antitrypanosomal selectivity Index” value in series [4] was above 13. For the same compound, the IC50 in series [2] was above 25 µM.
In series [1], `O=c1[nH]c2c([N+](=O)[O-])cccc2cc1-c1cccc(CO)c1` [Compound 13, 3-(3-hydroxymethylphenyl)-8-nitroquinolin-2(1H)-one] gave a CC50 at 72 h above 25 µM. Moreover, in series [4], the “Antitrypanosomal selectivity Index” value is recorded as above 17. Moreover, the IC50 in series [2] came out at 29.3 ± 4.2 µM.
On to `O=c1[nH]c2c([N+](=O)[O-])cccc2cc1-c1ccccc1CO` [Compound 14, 3-(2-hydroxymethylphenyl)-8-nitroquinolin-2(1H)-one], for which, in series [1], the CC50 at 72 h was above 100 µM. The “Antitrypanosomal selectivity Index” value in series [4] is above 14. The IC50 in series [2] amounted to 22 ± 2 µM.
Regarding `O=Cc1ccc(-c2cc3cccc([N+](=O)[O-])c3[nH]c2=O)cc1` [Compound 15, 3-(4-formylphenyl)-8-nitroquinolin-2(1H)-one], in series [1], the CC50 at 72 h turned out to be 30 ± 3.7 µM. Besides, in series [4], the “Antitrypanosomal selectivity Index” value came out at 60 and the “times more potent than the meta-substituted analogue” value was found to be 11. Besides, the IC50 in series [2] was 35 ± 1.7 µM.
In series [1], `O=Cc1cccc(-c2cc3cccc([N+](=O)[O-])c3[nH]c2=O)c1` [Compound 16, 3-(3-formylphenyl)-8-nitroquinolin-2(1H)-one] yielded a CC50 at 72 h above 100 µM. Besides, the “Antitrypanosomal selectivity Index” value in series [4] was above 18. Moreover, the IC50 in series [2] is 10.2 ± 0.6 µM.
As for `O=Cc1ccccc1-c1cc2cccc([N+](=O)[O-])c2[nH]c1=O` [Compound 17, 3-(2-formylphenyl)-8-nitroquinolin-2(1H)-one], in series [1], the cytotoxic concentration (CC50) at 72 h is above 50 µM. Also, the “Antitrypanosomal selectivity Index” value in series [4] is given as above 7. For the same compound, the half-maximal inhibitory concentration (IC50) in series [2] was 9.8 ± 1.2 µM.
The compound `COC(=O)c1ccc(-c2cc3cccc([N+](=O)[O-])c3[nH]c2=O)cc1` [Compound 18, 3-(4-methoxycarbonylphenyl)-8-nitroquinolin-2(1H)-one] registered a CC50 at 72 h in series [1] above 12.5 µM. In addition, in series [2], the IC50 is above 12.5 µM.
Turning to `O=C(O)c1ccc(-c2cc3cccc([N+](=O)[O-])c3[nH]c2=O)cc1` [Compound 21, 3-(4-carboxyphenyl)-8-nitroquinolin-2(1H)-one], the “E° (reduction potential)” value in series [3] is -0.56 V. In addition, in series [5], the IC50 was 5.4 ± 0.12 µM. In series [6], the IC50 stood at 4200 ± 200 nM and the Fold change was 1.3. This compound also gave a CC50 at 72 h in series [1] of 120 ± 7 µM. In series [4], the “Antitrypanosomal selectivity Index” value came out at 80 and the “times more potent than the meta-substituted analogue” value is listed as 5. In addition, in series [2], the IC50 was above 100 µM.
Compound `O=C(O)c1cccc(-c2cc3cccc([N+](=O)[O-])c3[nH]c2=O)c1` [Compound 22, 3-(3-carboxyphenyl)-8-nitroquinolin-2(1H)-one] had a CC50 at 72 h in series [1] above 100 µM. Moreover, in series [4], the “Antitrypanosomal selectivity Index” value was above 13. Also, the IC50 in series [2] is above 100 µM.
Regarding `O=C(O)c1ccccc1-c1cc2cccc([N+](=O)[O-])c2[nH]c1=O` [Compound 23, 3-(2-carboxyphenyl)-8-nitroquinolin-2(1H)-one], the CC50 at 72 h in series [1] was above 100 µM. The IC50 in series [2] was above 100 µM.
As for `O=c1[nH]c2c([N+](=O)[O-])cccc2cc1C#Cc1ccccc1` [Compound 24, 8-nitro-3-phenylethynylquinolin-2(1H)-one], the stability result in series [7] is “too unstable”.
Take `O=[N+]([O-])c1cccc2cc3cc(-c4ccccc4)oc3nc12` [Compound 25, 8-nitro-2-phenyl-furo[2,3-b]quinoline]: the aqueous solubility entry in series [8] is “very poor aqueous solubility”.
Take `COc1nc2c([N+](=O)[O-])cccc2cc1-c1ccc(C(=O)O)cc1` [Compound 26, 3-(4-carboxyphenyl)-2-methoxy-8-nitroquinoline]: the IC50 in series [2] was 12.8 µM.
On to `COc1cccc2c1C(=O)c1c(O)c3c(c(O)c1C2=O)C[C@@](O)(C(=O)CO)C[C@@H]3O[C@H]1C[C@H](N)[C@H](O)[C@H](C)O1` [Doxorubicin, reference compound], for which the CC50 at 72 h in series [1] turned out to be 0.2 ± 0.02 µM.
For the compound `NCCCC(N)(C(=O)O)C(F)F` (stereo not shown) [Eflornithine, reference compound], the CC50 at 72 h in series [1] is above 100 µM. The “Antitrypanosomal selectivity Index” value in series [4] is listed as above 6.
In turn, `CSc1ccc(OCc2ncc([N+](=O)[O-])n2C)cc1` [Fexinidazole, reference compound] yielded a cytotoxic concentration (CC50) at 72 h in series [1] above 100 µM. Also, the “Antitrypanosomal selectivity Index” value in series [4] is recorded as above 250. The IC50 in series [2] came to 3.3 ± 0.7 µM.
In turn, `CCCCCCCCCCCCCCCCOP(=O)([O-])OCC[N+](C)(C)C` [Miltefosine, reference compound] showed a CC50 at 72 h in series [1] of 84.5 ± 8.8 µM. In addition, in series [2], the half-maximal inhibitory concentration (IC50) turned out to be 0.8 ± 0.2 µM.
For the compound `CC1CS(=O)(=O)CCN1/N=C/c1ccc([N+](=O)[O-])o1` (stereo not shown) [Nifurtimox, reference compound], the IC50 in series [5] is 1.9 ± 0.05 µM. For the same compound, in series [6], the IC50 came out at 600 ± 50 nM and the Fold change came out at 3.1.
Compound `Cc1ccc(C(=O)Nc2ccc(S(=O)(=O)O)c3cc(S(=O)(=O)O)cc(S(=O)(=O)O)c23)cc1NC(=O)c1cccc(NC(=O)Nc2cccc(C(=O)Nc3cc(C(=O)Nc4ccc(S(=O)(=O)O)c5cc(S(=O)(=O)O)cc(S(=O)(=O)O)c45)ccc3C)c2)c1` [Suramin, reference compound] had a CC50 at 72 h in series [1] above 100 µM. The “Antitrypanosomal selectivity Index” value in series [4] is on record as above 3333.

Values taken from publication PMC7089779 (ChemMedChem, 2018).
